Test results published in publication PMC8247328 (British Journal of Clinical Pharmacology, 2020).
Where a SMILES comes first, the peptide text is derived from it. [ ]: non-standard residue; d: D form.

Legend:
[1] = system: patients with early stage HD; assay: Motor assessments and UHDRS; format: in vivo, human; conditions: Part 2; 25 mg s.c. once daily 28 d
Outline: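 In Part 2 only, motor and neurocognitive tests were run at the start and 1.5 h after the final subcutaneous dose on day 28. Each parameter was analysed by mixed-model ANCOVA with treatment as fixed factor and baseline as covariate, with no multiplicity adjustment.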

[2] = system: mitochondrial function in calf muscle; assay: Dynamic 31P-MRS of calf skeletal muscle; format: in vivo, human
Outline: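 Calf muscle was scanned by dynamic 31P-MRS at 7 T with a surface coil and an MRI-compatible pedal ergometer, before, during and after exercise (pulse-acquire, 2-s resolution, flip 45°, 1 average). Pi, PCr and ATP peaks were integrated. τPCr came from a monoexponential fit, and pH from the PCr–Pi frequency difference. Scans were repeated after a 10-min break if end-exercise pH was <6.8. Outliers deviating >5% (up to 10%) were removed. Timing: screening and day 7 (Part 1), day −1 and day 27 (Part 2), 1.5 h post-dose. Analysis was ANCOVA; the posthoc split used the pre-dose median.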

[3] = system: SN4741 cells; conditions: cultured SN4741 cells exposed to MPTP; cited from earlier work
[4] = Plasma pharmacokinetics of SBT-020; format: in vivo, human
Outline: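 Dosing was subcutaneous once daily. In Part 1, 24-h plasma profiles were taken on day 1 and at steady state (day 7); Part 2 used steady-state troughs only. Plasma aliquots were spiked with 5% aqueous formic acid, and active-arm samples were assayed by validated LC-MS (LLOQ 2.5 ng/mL). Noncompartmental analysis set pre-Cmax values below LLOQ to zero and excluded post-Cmax ones.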

[5] = system: MPTP‐treated mice; conditions: cited from earlier work
[6] = system: rats; conditions: ischaemia/reperfusion, single dose of 4 mg/kg; cited from earlier work
[7] = system: mitochondrial function in the visual cortex; assay: 31P-MRS of the visual cortex before, during and after visual stimulation; format: in vivo, human; conditions: Part 2, 25 mg s.c. once daily 28 d
Outline: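 At 3 T, a 6-cm 31P transmit/receive surface coil was placed over the visual cortex, positioned using a 10-mm water sphere on 1H images. Adiabatic pulse-acquire (TR 2 s, flip 90°) FIDs were collected for 4 min at rest (128 averages), 8 min during visual activation (256) and 8 min after (256). Time-domain fitting with prior knowledge gave PCr/ATP, Pi/PCr, Pi/ATP and pH. Scans ran on day −1 and 1.5 h post-dose on day 27; mixed-model ANCOVA used baseline as covariate.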

[8] = Part 1, 5 mg s.c. once daily 7 d, n=6, day 7
[9] = Part 1, 15 mg s.c. once daily 7 d, n=6, day 7
[10] = Part 1, 25 mg s.c. once daily 7 d, ANCOVA
[11] = Part 1, 25 mg s.c. once daily 7 d, n=6, day 7
[12] = Part 2, 25 mg s.c. once daily 28 d, ANCOVA
[13] = Part 2, 25 mg s.c. once daily 28 d, n=11, day 27

N=C(N)NCCC[C@@H](NC(=O)[C@@H](N)Cc1ccccc1)C(=O)N[C@@H](Cc1ccccc1)C(=O)N[C@@H](CCCCN)C(N)=O [SBT‐020, H‐Phe‐D‐Arg‐Phe‐Lys‐NH2] (H-F[dR]FK-NH2)
Effect on motor function [1]: no effect | τPCr with 31P‐MRS, contrast vs placebo (95% CI) ([2]; Part 1, 5 mg s.c. once daily 7 d, ANCOVA): 6.505 (−3.4601, 16.4696) P = .1844 s | PCr/ATP resting phase 31P‐MRS scan, LS mean [2, 8]: 3.7838 | PCr/pi resting phase 31P‐MRS scan, LS mean [2, 8]: 9.9289 | τPCr with 31P‐MRS, LS mean ([2]; Part 1, 5 mg s.c. once daily 7 d, n=6, day 7, 1.5 h post dose): 40.9016 s | τPCr with 31P‐MRS, contrast vs placebo (95% CI) ([2]; Part 1, 15 mg s.c. once daily 7 d, ANCOVA): 8.807 (−1.0294, 18.6436) P = .0757 s | PCr/ATP resting phase 31P‐MRS scan, LS mean [2, 9]: 3.8400 | PCr/pi resting phase 31P‐MRS scan, LS mean [2, 9]: 11.5607 | τPCr with 31P‐MRS, LS mean ([2]; Part 1, 15 mg s.c. once daily 7 d, n=6, day 7, 1.5 h post dose): 43.2040 s | PCr/pi resting phase 31P‐MRS scan, contrast vs placebo (95% CI) [2, 10]: 0.7604 (−1.0773, 2.598) P = .3948 | τPCr with 31P‐MRS, contrast vs placebo (95% CI) [2, 10]: 5.477 (−5.5072, 16.4620) P = .3047 s | PCr/ATP resting phase 31P‐MRS scan, LS mean [2, 11]: 3.8510 | PCr/pi resting phase 31P‐MRS scan, LS mean [2, 11]: 11.2289 | τPCr with 31P‐MRS, LS mean ([2]; Part 1, 25 mg s.c. once daily 7 d, n=6, day 7, 1.5 h post dose): 39.8743 s | Mean τPCr after 7 days of treatment ([2]; Part 1, 5‐mg cohort, baseline mean 41.9): 42.5 s | Mean τPCr after 7 days of treatment ([2]; Part 1, 15‐mg cohort, baseline mean 40.0): 43.1 s | Mean τPCr after 7 days of treatment ([2]; Part 1, 25‐g cohort (so in the source), baseline mean 39.2): 38.8 s | Effect on τPCr, ∆Ψm and percentage of dysfunctional PBMCs ([2]; Part 1, after 7 days of treatment, 5, 15, 25 mg): No overall or dose‐related effects | PCr/ATP resting phase 31P‐MRS scan, contrast vs placebo (95% CI) [2, 12]: −.07 (−0.3, 0.2) P = .54 | PCr/pi resting phase 31P‐MRS scan, contrast vs placebo (95% CI) [2, 12]: 0.1 (−2.0, 2.1) P = .94 | τPCr with 31P‐MRS, contrast vs placebo (95% CI) [2, 12]: 2.8 (−9.3, 15.0) P = .63 sec | PCr/ATP resting phase 31P‐MRS scan, LS mean [2, 13]: 3.7 | PCr/pi resting phase 31P‐MRS scan, LS mean [2, 13]: 10.2 | τPCr with 31P‐MRS, LS mean ([2]; Part 2, 25 mg s.c. once daily 28 d, n=11, day 27, 1.5 h post dose): 40.8 s | Change of τPCr, posthoc ([2]; Part 2, active, high mitochondrial function group (τPCr of < 42.4 s)): did not decrease | Effect on τPCr, ∆Ψm and percentage of dysfunctional PBMCs ([2]; Part 2, after 28 days of treatment, 25 mg): No overall effects | Cell viability and apoptosis [3]: improved cell viability and reduced apoptosis | Exposure higher between day 1 and day 7 ([4]; Part 1, 25‐mg dose cohort): approximately 10% | Accumulation ([4]; Part 2, weekly trough samples, 28 days of daily 25 mg s.c.): did not accumulate | Median percentage of extrapolated AUC ([4]; Part 1 day 7, 15‐mg cohort): less than 2% | Apparent elimination half‐life ([4]; Part 1 day 7, 15‐mg cohort, mean): 3.94 h | Median percentage of extrapolated AUC ([4]; Part 1 day 7, 25‐mg cohort): less than 2% | Tmax ([4]; human, plasma, sc): ~1 h | Dose proportionality of exposure ([4]; once daily subcutaneous administration): dose‐proportional exposure | Attenuation of MPTP‐induced dopamine depletion ([5]; MPTP‐treated mice, single dose of 4 mg/kg): 40% | Neuroprotection in the striatum ([5]; acute MPTP model, peripheral administration at 5 mg/kg, ref not given): sufficient to achieve neuroprotection | Effect in MPTP‐induced mouse model of Parkinson's disease ([5]; given systemically): effective in attenuating injury and improving neurotransmitter release | Infarct size and myocardial lipid peroxidation [6]: significantly reduced | Effect on brain mitochondrial function compared to placebo [7]: No overall statistically significant effect | PCr/ATP after visual stimulation (central 31P‐MRS), contrast vs placebo (95% CI) ([7]; ANCOVA): −0.02 (−0.1, 0.05) P = .57 | Pi/ATP after visual stimulation (central 31P‐MRS), contrast vs placebo (95% CI) ([7]; ANCOVA): 0.0073 (−0.0270, 0.0415) P = .6613 | Pi/ATP before visual stimulation (central 31P‐MRS), contrast vs placebo (95% CI) ([7]; ANCOVA): −0.002 (−0.02, 0.02) P = .80 | Pi/ATP during visual stimulation (central 31P‐MRS), contrast vs placebo (95% CI) ([7]; ANCOVA): −0.004 (−0.02, 0.01) P = .57
